One block for each molecule: values may come before it. The source made the active and inactive calls. The calls are words filed in the database; no cut-off is given here.
How the values were obtained:
[1] = Antioxidant activity assessed as DMSO hydroxyl radical scavenging activity at 0.1 mM; format: functional
Outline: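 Hydroxyl radicals generated by Fe3+/ascorbic acid; reaction mix contained EDTA 0.1 mM, Fe3+ 167 µM, DMSO 33 mM and ascorbic acid 10 mM in 50 mM phosphate buffer pH 7.4, with test compound at 0.1 mM. Incubated 30 min at 37 °C, then stopped with trichloroacetic acid (17% w/v). Formaldehyde from DMSO oxidation was measured by the Nash method at 425 nm. At least triplicate.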

[2] = Antioxidant activity assessed as DPPH reducing activity at 0.5 mM after 20 mins; format: functional; parameters: scale not given: the % may be the effect or the level left
Outline: (§1)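 DPPH in absolute ethanol was mixed with an equal volume of compound in ethanol (0.1 or 0.5 mM); ethanol served as control. Absorbance at 517 nm was read after 20 and 60 min at room temperature. At least triplicate.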

[3] = Antioxidant activity assessed as DPPH reducing activity at 0.1 mM after 60 mins; format: functional; parameters: scale not given: the % may be the effect or the level left; outline: as §1
[4] = target: T1, Seed linoleate 13S-lipoxygenase-1 (Glycine max) (UniProt P08170); experiment: Inhibition of soybean lipoxygenase at 0.1 mM
T1 sequence (whole entry): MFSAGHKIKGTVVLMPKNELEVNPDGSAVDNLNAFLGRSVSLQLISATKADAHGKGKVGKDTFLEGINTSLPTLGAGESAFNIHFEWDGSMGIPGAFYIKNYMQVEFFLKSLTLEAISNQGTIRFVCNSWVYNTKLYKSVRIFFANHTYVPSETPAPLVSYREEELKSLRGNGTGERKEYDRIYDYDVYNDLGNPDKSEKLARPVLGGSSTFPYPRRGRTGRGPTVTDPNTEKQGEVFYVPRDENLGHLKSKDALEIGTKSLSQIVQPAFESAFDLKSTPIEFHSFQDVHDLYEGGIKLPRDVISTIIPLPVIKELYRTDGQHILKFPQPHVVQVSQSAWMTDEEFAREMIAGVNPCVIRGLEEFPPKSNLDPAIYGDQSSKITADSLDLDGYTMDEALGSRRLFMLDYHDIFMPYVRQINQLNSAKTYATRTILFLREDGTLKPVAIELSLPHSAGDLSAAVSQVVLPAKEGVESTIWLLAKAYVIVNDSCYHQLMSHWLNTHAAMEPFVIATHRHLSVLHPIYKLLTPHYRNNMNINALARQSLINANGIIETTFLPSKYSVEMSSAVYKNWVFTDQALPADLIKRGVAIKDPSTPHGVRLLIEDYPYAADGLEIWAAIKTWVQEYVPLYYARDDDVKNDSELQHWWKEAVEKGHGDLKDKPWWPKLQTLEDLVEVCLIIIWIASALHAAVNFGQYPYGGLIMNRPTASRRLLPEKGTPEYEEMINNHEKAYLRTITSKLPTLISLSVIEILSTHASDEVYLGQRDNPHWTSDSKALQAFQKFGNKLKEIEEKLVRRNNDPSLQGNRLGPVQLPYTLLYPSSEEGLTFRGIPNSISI
Outline: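 Soybean lipoxygenase solution (1/9 × 10⁴ w/v in saline) was incubated at room temperature with sodium linoleate (0.1 mM) and compound dissolved in ethanol. UV absorbance-based read-out. At least triplicate.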

[5] = Antioxidant activity assessed as DPPH reducing activity at 0.5 mM after 60 mins; format: functional; parameters: scale not given: the % may be the effect or the level left; outline: as §1
Rattus norvegicus = experiment: Inhibition of carrageenan-induced Fischer 344 rat paw edema at 0.01 mmol/kg, ip; format: functional; details: Fischer 344, ip
Outline: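 Fischer 344 rats (150-200 g), both sexes, pregnant females excluded; 6-15 per group. Paw edema was induced by intradermal injection of 0.1 mL 2% carrageenin in water into the right hind paw. Compound at 0.01 mmol/kg, suspended in water with a few drops of Tween 80, was given ip at the same time. Rats were euthanized at 3.5 h. Injected minus uninjected paw weight was expressed as % inhibition versus water-treated controls. Mean of two experiments.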

[6] = Antioxidant activity assessed as DPPH reducing activity at 0.1 mM after 20 mins; format: functional; parameters: scale not given: the % may be the effect or the level left; outline: as §1

- Activity [4]: inactive
Structure (SMILES): Nc1ccccc1NC(=O)c1c(O)c2ccccc2n(-c2ccccc2)c1=O
- Activity [1]: 98%
- Activity [2]: 21.3%
- Activity [3]: 16.3%
- Activity [5]: 34.7%
- inhibition in vivo at 10 µmol/kg (Rattus norvegicus): 48.5%
- Activity [6]: 9.4%

- inhibition [4]: 50.8%
Structure (SMILES): Cn1c(=O)c(C(=O)Nc2ccc(N)cc2)c(O)c2ccccc21
- Activity [1]: 20.7%
- Activity [2]: 85.1%
- Activity [3]: 88.1%
- Activity [5]: 83.7%
- inhibition in vivo at 10 µmol/kg (Rattus norvegicus): 69.5%
- Activity [6]: 90.2%

- inhibition [4]: 100%
Structure (SMILES): COC(=O)c1c(O)c2ccccc2n(-c2ccccc2)c1=O
- Activity [1]: 95%
- Activity [2]: 16.8%
- Activity [3]: 9.1%
- Activity [5]: 19.3%
- inhibition in vivo at 10 µmol/kg (Rattus norvegicus): 37.1%
- Activity [6]: 9.1%

- inhibition [4]: 58.9%
Structure (SMILES): Nc1ccc(NC(=O)c2c(O)c3ccccc3n(-c3ccccc3)c2=O)cc1
- Activity [1]: 10%
- Activity [2]: 94.4%
- Activity [3]: 88.3%
- Activity [5]: 89.2%
- inhibition in vivo at 10 µmol/kg (Rattus norvegicus): 56.4%
- Activity [6]: 89%

- inhibition [4]: 17.6%
Structure (SMILES): NCCCCCCNC(=O)c1c(O)c2ccccc2n(-c2ccccc2)c1=O
- Activity [1]: 27.1%
- Activity [2]: 19.3%
- Activity [3]: 17.5%
- Activity [5]: 28.1%
- inhibition in vivo at 10 µmol/kg (Rattus norvegicus): 68.8%
- Activity [6]: 11.6%

- inhibition [4]: 82.3%
Structure (SMILES): NCCNC(=O)c1c(O)c2ccccc2n(-c2ccccc2)c1=O
- Activity [1]: 78.6%
- Activity [2]: 1.4%
- Activity [3]: 10%
- Activity [5]: 7.9%
- inhibition in vivo at 10 µmol/kg (Rattus norvegicus): 68.1%
- Activity [6]: 7.2%

Continued, molecule first:

Structure (SMILES): O=C(CCCCC1CCSS1)NCCNC(=O)c1c(O)c2ccccc2n(-c2ccccc2)c1=O (stereo unspecified)
- Activity [1]: 0%
- Activity [2]: inactive
- Activity [3]: 7.8%
- Activity [4]: inactive
- Activity [5]: 14.1%
- inhibition in vivo at 10 µmol/kg (Rattus norvegicus): 45.5%
- Activity [6]: 6.4%

Structure (SMILES): Cn1c(=O)c(C(=O)NCCCCCCNC(=O)CCCCC2CCSS2)c(O)c2ccccc21 (stereo unspecified)
- Activity [1]: 28.6%
- Activity [2]: 28.4%
- Activity [3]: 13%
- inhibition [4]: 79.1%
- Activity [5]: 38.8%
- inhibition in vivo at 10 µmol/kg (Rattus norvegicus): 53%
- Activity [6]: 9.1%

Structure (SMILES): O=C(CCCCC1CCSS1)Nc1ccccc1NC(=O)c1c(O)c2ccccc2n(-c2ccccc2)c1=O (stereo unspecified)
- Activity [1]: inactive
- Activity [2]: 11%
- Activity [3]: 16.1%
- inhibition [4]: 100%
- Activity [5]: 28.5%
- inhibition in vivo at 10 µmol/kg (Rattus norvegicus): 63%
- Activity [6]: 9.7%

Structure (SMILES): Cn1c(=O)c(C(=O)NCCCCCCN)c(O)c2ccccc21
- Activity [1]: 59.3%
- Activity [2]: 13.7%
- Activity [3]: 8.3%
- inhibition [4]: 92.1%
- Activity [5]: 21.9%
- inhibition in vivo at 10 µmol/kg (Rattus norvegicus): 68.5%
- Activity [6]: 3.1%

Structure (SMILES): Cn1c(=O)c(C(=O)NCCN)c(O)c2ccccc21
- Activity [1]: 40.1%
- Activity [2]: 20.9%
- Activity [3]: 11.5%
- inhibition [4]: 99.5%
- Activity [5]: 37.1%
- inhibition in vivo at 10 µmol/kg (Rattus norvegicus): 67%
- Activity [6]: 5.6%

Structure (SMILES): COc1ccc2c(c1)c(CC(=O)O)c(C)n2C(=O)c1ccc(Cl)cc1 [INDOMETHACIN]
- inhibition in vivo at 10 µmol/kg (Rattus norvegicus): 47%

Structure (SMILES): Cn1c(=O)c(C(=O)Nc2ccccc2N)c(O)c2ccccc21
- Activity [1]: 60.5%
- Activity [2]: 28.8%
- Activity [3]: 13.5%
- inhibition [4]: 71.3%
- Activity [5]: 41.4%
- inhibition in vivo at 10 µmol/kg (Rattus norvegicus): 85.3%
- Activity [6]: 6%

Structure (SMILES): Cc1c(C)c2c(c(C)c1O)CCC(C)(C(=O)O)O2 (stereo unspecified)
- Activity [1]: 88.2%

Structure (SMILES): O=C(CCCCC1CCSS1)NCCCCCCNC(=O)c1c(O)c2ccccc2n(-c2ccccc2)c1=O (stereo unspecified)
- Activity [1]: inactive
- Activity [2]: 23.9%
- Activity [3]: 10.2%
- inhibition [4]: 64%
- Activity [5]: 29.5%
- inhibition in vivo at 10 µmol/kg (Rattus norvegicus): 50%
- Activity [6]: 6.2%

Structure (SMILES): O=C(O)CCCCC1CCSS1 (stereo not drawn) [LIPOIC ACID, ALPHA]
- Activity [1]: 38.6%
- Activity [2]: 5.2%
- Activity [3]: 27.1%
- inhibition [4]: 29.1%
- Activity [5]: 6.8%
- inhibition in vivo at 10 µmol/kg (Rattus norvegicus): 29.6%
- Activity [6]: 20.3%

Structure (SMILES): CC(Cc1ccc(O)c(O)c1)C(C)Cc1ccc(O)c(O)c1 (stereo unspecified)
- Activity [2]: 96.5%
- Activity [5]: 98%

Structure (SMILES): COC(=O)c1c(O)c2ccccc2n(C)c1=O
- Activity [1]: 45%
- Activity [2]: 17.5%
- Activity [3]: 7.4%
- inhibition [4]: 72.4%
- Activity [5]: 18.4%
- inhibition in vivo at 10 µmol/kg (Rattus norvegicus): 58.8%
- Activity [6]: 8.3%

Structure (SMILES): Cn1c(=O)c(C(=O)NCCNC(=O)CCCCC2CCSS2)c(O)c2ccccc21 (stereo unspecified)
- Activity [1]: 67.9%
- Activity [2]: 28.8%
- Activity [3]: 3.4%
- inhibition [4]: 66.5%
- Activity [5]: 40.1%
- inhibition in vivo at 10 µmol/kg (Rattus norvegicus): 48.2%
- Activity [6]: 10.9%
